Measured values from ChEMBL document CHEMBL3046406, “Herbicidal potential of ophiobolins produced by Drechslera gigantea” (2006).
Activity calls are given as the source filed them. The calls are words filed in the database; no cut-off is given here.

Tests used:
Type in all cases: functional
[1] = system: Diplotaxis erucoides; test: Herbicidal activity against Diplotaxis erucoides assessed as diameter of leaf necrosis at 50 ug/ml measured after 2 days post compound treatment by leaf puncture assay
How it was run: (§1)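 Detached leaf segments (about 5 cm) from young greenhouse-grown plants, each with a superficial puncture lesion (0.5 mm) made by glass capillary. Compound dissolved in DMSO, diluted with distilled water (final DMSO 2%), 8 µL droplet applied. Segments held on moist filter paper at 25 °C under continuous fluorescent light (10000 lux). DMSO droplets as control. Necrosis scored visually on a 0–3 scale at day 2.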

[2] = system: Oloptum miliaceum; test: Herbicidal activity against Piptatherum miliaceum assessed as diameter of leaf necrosis at 250 ug/ml measured after 2 days post compound treatment by leaf puncture assay; how it was run: as §1
[3] = system: Avena sterilis subsp. ludoviciana; test: Herbicidal activity against Avena sterilis subsp. ludoviciana assessed as diameter of leaf necrosis at 50 ug/ml measured after 2 days post compound treatment by leaf puncture assay; how it was run: as §1
[4] = system: Oloptum miliaceum; test: Herbicidal activity against Piptatherum miliaceum assessed as diameter of leaf necrosis at 100 ug/ml measured after 2 days post compound treatment by leaf puncture assay; how it was run: as §1
[5] = system: Phalaris canariensis; test: Herbicidal activity against Phalaris canariensis assessed as diameter of leaf necrosis at 100 ug/ml measured after 2 days post compound treatment by leaf puncture assay; how it was run: as §1
[6] = system: Digitaria sanguinalis; test: Herbicidal activity against Digitaria sanguinalis (hairy crabgrass) assessed as diameter of leaf necrosis at 50 ug/ml measured after 2 days post compound treatment by leaf puncture assay; how it was run: as §1
[7] = system: Setaria viridis; test: Herbicidal activity against Setaria viridis assessed as diameter of leaf necrosis at 250 ug/ml measured after 2 days post compound treatment by leaf puncture assay; how it was run: as §1
[8] = system: Phalaris canariensis; test: Herbicidal activity against Phalaris canariensis assessed as diameter of leaf necrosis at 50 ug/ml measured after 2 days post compound treatment by leaf puncture assay; how it was run: as §1
[9] = system: Echinochloa crus-galli; test: Herbicidal activity against Echinochloa crus-galli (barnyard grass) assessed as diameter of leaf necrosis at 50 ug/ml measured after 2 days post compound treatment by leaf puncture assay; how it was run: as §1
[10] = system: Bromus sterilis; test: Herbicidal activity against Bromus sterilis assessed as diameter of leaf necrosis at 100 ug/ml measured after 2 days post compound treatment by leaf puncture assay; how it was run: as §1
[11] = system: Setaria viridis; test: Herbicidal activity against Setaria viridis assessed as diameter of leaf necrosis at 50 ug/ml measured after 2 days post compound treatment by leaf puncture assay; how it was run: as §1
[12] = system: Cynodon dactylon; test: Herbicidal activity against Cynodon dactylon assessed as diameter of leaf necrosis at 50 ug/ml measured after 2 days post compound treatment by leaf puncture assay; how it was run: as §1
[13] = system: Echinochloa crus-galli; test: Herbicidal activity against Echinochloa crus-galli (barnyard grass) assessed as diameter of leaf necrosis at 250 ug/ml measured after 2 days post compound treatment by leaf puncture assay; how it was run: as §1
[14] = system: Bromus sterilis; test: Herbicidal activity against Bromus sterilis assessed as diameter of leaf necrosis at 250 ug/ml measured after 2 days post compound treatment by leaf puncture assay; how it was run: as §1
[15] = system: Avena sterilis subsp. ludoviciana; test: Herbicidal activity against Avena sterilis subsp. ludoviciana assessed as diameter of leaf necrosis at 100 ug/ml measured after 2 days post compound treatment by leaf puncture assay; how it was run: as §1
[16] = system: Sonchus oleraceus; test: Herbicidal activity against Sonchus oleraceus assessed as diameter of leaf necrosis at 50 ug/ml measured after 2 days post-compound treatment by leaf puncture assay; how it was run: as §1
[17] = system: Diplotaxis erucoides; test: Herbicidal activity against Diplotaxis erucoides assessed as diameter of leaf necrosis at 250 ug/ml measured after 2 days post compound treatment by leaf puncture assay; how it was run: as §1
[18] = system: Oloptum miliaceum; test: Herbicidal activity against Piptatherum miliaceum assessed as diameter of leaf necrosis at 50 ug/ml measured after 2 days post compound treatment by leaf puncture assay; how it was run: as §1
[19] = system: Phalaris canariensis; test: Herbicidal activity against Phalaris canariensis assessed as diameter of leaf necrosis at 250 ug/ml measured after 2 days post compound treatment by leaf puncture assay; how it was run: as §1
[20] = system: Diplotaxis erucoides; test: Herbicidal activity against Diplotaxis erucoides assessed as diameter of leaf necrosis at 100 ug/ml measured after 2 days post compound treatment by leaf puncture assay; how it was run: as §1
[21] = system: Convolvulus arvensis; test: Herbicidal activity against Convolvulus arvensis assessed as diameter of leaf necrosis at 100 ug/ml measured after 2 days post compound treatment by leaf puncture assay; how it was run: as §1
[22] = system: Convolvulus arvensis; test: Herbicidal activity against Convolvulus arvensis assessed as diameter of leaf necrosis at 50 ug/ml measured after 2 days post compound treatment by leaf puncture assay; how it was run: as §1
[23] = system: Sonchus oleraceus; test: Herbicidal activity against Sonchus oleraceus assessed as diameter of leaf necrosis at 250 ug/ml measured after 2 days post-compound treatment by leaf puncture assay; how it was run: as §1
[24] = system: Amaranthus retroflexus; test: Herbicidal activity against Amaranthus retroflexus assessed as diameter of leaf necrosis at 250 ug/ml measured after 2 days post compound treatment by leaf puncture assay; how it was run: as §1
[25] = system: Echinochloa crus-galli; test: Herbicidal activity against Echinochloa crus-galli (barnyard grass) assessed as diameter of leaf necrosis at 100 ug/ml measured after 2 days post compound treatment by leaf puncture assay; how it was run: as §1
[26] = system: Digitaria sanguinalis; test: Herbicidal activity against Digitaria sanguinalis (hairy crabgrass) assessed as diameter of leaf necrosis at 100 ug/ml measured after 2 days post compound treatment by leaf puncture assay; how it was run: as §1
[27] = system: Bromus sterilis; test: Herbicidal activity against Bromus sterilis assessed as diameter of leaf necrosis at 50 ug/ml measured after 2 days post compound treatment by leaf puncture assay; how it was run: as §1
[28] = system: Amaranthus retroflexus; test: Herbicidal activity against Amaranthus retroflexus assessed as diameter of leaf necrosis at 50 ug/ml measured after 2 days post compound treatment by leaf puncture assay; how it was run: as §1
[29] = system: Cynodon dactylon; test: Herbicidal activity against Cynodon dactylon assessed as diameter of leaf necrosis at 250 ug/ml measured after 2 days post compound treatment by leaf puncture assay; how it was run: as §1
[30] = system: Sonchus oleraceus; test: Herbicidal activity against Sonchus oleraceus assessed as diameter of leaf necrosis at 100 ug/ml measured after 2 days post-compound treatment by leaf puncture assay; how it was run: as §1
[31] = system: Digitaria sanguinalis; test: Herbicidal activity against Digitaria sanguinalis (hairy crabgrass) assessed as diameter of leaf necrosis at 250 ug/ml measured after 2 days post compound treatment by leaf puncture assay; how it was run: as §1
[32] = system: Chenopodium album; test: Herbicidal activity against Chenopodium album assessed as diameter of leaf necrosis at 50 ug/ml measured after 2 days post compound treatment by leaf puncture assay; how it was run: as §1
[33] = system: Convolvulus arvensis; test: Herbicidal activity against Convolvulus arvensis assessed as diameter of leaf necrosis at 250 ug/ml measured after 2 days post compound treatment by leaf puncture assay; how it was run: as §1
[34] = system: Cynodon dactylon; test: Herbicidal activity against Cynodon dactylon assessed as diameter of leaf necrosis at 100 ug/ml measured after 2 days post compound treatment by leaf puncture assay; how it was run: as §1
[35] = system: Chenopodium album; test: Herbicidal activity against Chenopodium album assessed as diameter of leaf necrosis at 250 ug/ml measured after 2 days post compound treatment by leaf puncture assay; how it was run: as §1
[36] = system: Chenopodium album; test: Herbicidal activity against Chenopodium album assessed as diameter of leaf necrosis at 100 ug/ml measured after 2 days post compound treatment by leaf puncture assay; how it was run: as §1
[37] = system: Avena sterilis subsp. ludoviciana; test: Herbicidal activity against Avena sterilis subsp. ludoviciana assessed as diameter of leaf necrosis at 250 ug/ml measured after 2 days post compound treatment by leaf puncture assay; how it was run: as §1
[38] = system: Setaria viridis; test: Herbicidal activity against Setaria viridis assessed as diameter of leaf necrosis at 100 ug/ml measured after 2 days post compound treatment by leaf puncture assay; how it was run: as §1
[39] = system: Amaranthus retroflexus; test: Herbicidal activity against Amaranthus retroflexus assessed as diameter of leaf necrosis at 100 ug/ml measured after 2 days post compound treatment by leaf puncture assay; how it was run: as §1

Row | SMILES | Activity [1] | Activity [2] | Activity [3] | Activity [4] | Activity [5] | Activity [6] | Activity [7] | Activity [8] | Activity [9] | Activity [10] | Activity [11] | Activity [12] | Activity [13] | Activity [14] | Activity [15] | Activity [16] | Activity [17] | Activity [18] | Activity [19] | Activity [20] | further results
1 | CC(C)=C[C@H]1C[C@H](C)[C@]2(CC[C@]3(C)C[C@H]4[C@H](C(=O)C[C@@]4(C)O)/C(C=O)=C\C[C@H]32)O1 [OPHIOBOLIN A] | 2 mm | >3 mm | >3 mm | 2 mm | >3 mm | >3 mm | >3 mm | >3 mm | >3 mm | 2 mm | >3 mm | inactive | >3 mm | >3 mm | >3 mm | >3 mm | 2 mm | 1 mm | >3 mm | 2 mm | Activity [21]: 2 mm; Activity [22]: 2 mm; Activity [23]: >3 mm; Activity [24]: >3 mm; Activity [25]: >3 mm; Activity [26]: >3 mm; Activity [27]: 1 mm; Activity [28]: 2 mm; Activity [29]: 1 mm; Activity [30]: >3 mm; Activity [31]: >3 mm; Activity [32]: 2 mm; Activity [33]: 2 mm; Activity [34]: inactive; Activity [35]: >3 mm; Activity [36]: 2 mm; Activity [37]: >3 mm; Activity [38]: >3 mm; Activity [39]: 2 mm
2 | CC(C)=C[C@H]1C[C@H](C)[C@]2(CC[C@]3(C)C[C@@H]4C(C)=CC(=O)[C@H]4/C(C=O)=C\C[C@H]32)O1 [3-ANHYDRO-6-EPI-OPHIOBOLIN A] | 2 mm | 1 mm | inactive | 1 mm | 1 mm | inactive | 2 mm | 1 mm | 1 mm | 1 mm | 2 mm | inactive | 1 mm | 1 mm | inactive | inactive | >3 mm | 1 mm | 1 mm | >3 mm | Activity [21]: inactive; Activity [22]: inactive; Activity [23]: 1 mm; Activity [24]: inactive; Activity [25]: 1 mm; Activity [26]: 1 mm; Activity [27]: 1 mm; Activity [28]: inactive; Activity [29]: inactive; Activity [30]: 1 mm; Activity [31]: 1 mm; Activity [32]: inactive; Activity [33]: inactive; Activity [34]: inactive; Activity [35]: 1 mm; Activity [36]: 1 mm; Activity [37]: inactive; Activity [38]: 2 mm; Activity [39]: inactive
3 | CC(C)=C[C@H]1C[C@H](C)[C@]2(CC[C@]3(C)C[C@@H]4C(C)=CC(=O)[C@H]4/C(CO)=C\C[C@H]32)O1 | inactive | inactive | inactive | inactive | inactive | inactive | inactive | inactive | inactive | inactive | inactive | inactive | inactive | inactive | inactive | inactive | inactive | inactive | inactive | inactive | Activity [21]: inactive; Activity [22]: inactive; Activity [23]: inactive; Activity [24]: inactive; Activity [25]: inactive; Activity [26]: inactive; Activity [27]: inactive; Activity [28]: inactive; Activity [29]: inactive; Activity [30]: inactive; Activity [31]: inactive; Activity [32]: inactive; Activity [33]: inactive; Activity [34]: inactive; Activity [35]: inactive; Activity [36]: inactive; Activity [37]: inactive; Activity [38]: inactive; Activity [39]: inactive
4 | CC(C)=C[C@H]1C[C@H](C)[C@]2(CC[C@]3(C)C[C@H]4[C@@H](C(=O)C[C@@]4(C)O)/C(C=O)=C\C[C@H]32)O1 [6-EPI-OHPIOBOLIN A] | 2 mm | 2 mm | 2 mm | 1 mm | 2 mm | 2 mm | >3 mm | 1 mm | 1 mm | 1 mm | >3 mm | inactive | 2 mm | 2 mm | 2 mm | >3 mm | 2 mm | 1 mm | >3 mm | 2 mm | Activity [21]: 2 mm; Activity [22]: 2 mm; Activity [23]: >3 mm; Activity [24]: 1 mm; Activity [25]: 2 mm; Activity [26]: 2 mm; Activity [27]: 1 mm; Activity [28]: 1 mm; Activity [29]: 2 mm; Activity [30]: >3 mm; Activity [31]: >3 mm; Activity [32]: 2 mm; Activity [33]: 2 mm; Activity [34]: 1 mm; Activity [35]: >3 mm; Activity [36]: 2 mm; Activity [37]: 2 mm; Activity [38]: >3 mm; Activity [39]: 1 mm
